Broadly, the IC50 is the midpoint of a concentration-inhibition curve. As usually defined, the Cmax is the maximum level reached in the sampled fluid or tissue. By Tmax is commonly meant the time from dosing to the highest level. As a reminder, the AUC is the area under the concentration-time curve, a measure of exposure.

The text below walks through data of ChEMBL document CHEMBL5634095, “Design, synthesis and evaluation of novel pyrimidinylaminothiophene derivatives as FGFR1 inhibitors against human glioblastoma multiforme” (Eur J Med Chem, 2023).

The test system of data set [1] is U-87 MG. Put plainly: Antiproliferative activity against human U-87 MG cells incubated for 48 hrs by MTT assay.
In data set [2] the test system is U-87 MG. Put plainly: Antitumor activity against human U-87 MG cells implanted in nude mouse assessed as reduction in CD31 expression at 75 mg/kg/day, po administered 5 times a week for 4 weeks by IHC analysis. Type of data set: functional, U-87MG ATCC. Also on record: scale not given: the % may be the effect or the level left.
The subject of data set [3] is U-87 MG. Briefly: Antitumor activity against human U-87 MG cells implanted in nude mouse assessed as reduction in CD31 expression at 50 mg/kg/day, po administered 5 times a week for 4 weeks by IHC analysis. It counts as functional, U-87MG ATCC. Details: scale not given: the % may be the effect or the level left.
Data set [4] can be described thus: Cmax in rat at 52.5 mg/kg, po measured upto 48 hrs by LC analysis. It counts as ADME, organism-based. The note with it: in vivo. A digest of the protocol: (§1)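 Rats (n=5) dosed orally once with 52.5 mg/kg, dispersed in sodium carboxymethyl cellulose. Plasma separated at 1200×g, deproteinated with acetonitrile, then analysed by UHPLC on a C18 column with a methanol/formic acid eluent.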

Data set [5] has as its system U-87 MG. Put plainly: Antitumor activity against human U-87 MG cells implanted in nude mouse assessed as reduction in Ki67 expression at 50 mg/kg/day, po administered 5 times a week for 4 weeks by IHC analysis. Type of data set: functional, U-87MG ATCC. Details: scale not given: the % may be the effect or the level left.
Data set [6] relates to U-87 MG. Briefly: Induction of cell cycle arrest in human U-87 MG cells assessed as decrease in G0 phase cell population at 1 uM incubated for 48 hrs by PI staining based flow cytometry analysis (reference value: 71.6 %). Type of data set: functional, U-87MG ATCC. Also on record: scale not given: the % may be the effect or the level left. (In flow cytometry, cells or beads pass a laser one at a time.)

Data set [7] in a line: Tmax in rat at 52.5 mg/kg, po measured upto 48 hrs by LC analysis. It counts as ADME, organism-based. The note with it: in vivo. The procedure, abridged: as §1
The test system of data set [8] is U-87 MG. Briefly: Induction of cell cycle arrest in human U-87 MG cells assessed as increase in G2/M phase cell population at 0.3 uM incubated for 48 hrs by PI staining based flow cytometry analysis (reference value: 14.5 %). Type of data set: functional, U-87MG ATCC.
Data set [9] is described as follows: AUC in rat at 52.5 mg/kg, po measured upto 48 hrs by LC analysis. It counts as ADME, organism-based. The note with it: in vivo. The procedure, abridged: as §1
For data set [10], the system named is U-87 MG. Briefly: Induction of cell cycle arrest in human U-87 MG cells assessed as decrease in G0 phase cell population at 0.3 uM incubated for 48 hrs by PI staining based flow cytometry analysis (reference value: 71.6 %). It counts as functional, U-87MG ATCC. Details: scale not given: the % may be the effect or the level left.
Data set [11] deals with U-87 MG. Briefly: Inhibition of colony formation in human U-87MG cells.
The test system of data set [12] is HUVEC. Briefly: Anti-angiogenesis activity in HUVEC assessed as reduction in tube formation at 2 uM incubated for 24 hrs by matrigel based light microscopic analysis. It counts as functional, Homo sapiens. Details: scale not given: the % may be the effect or the level left.
Data set [13] deals with U-87 MG. Briefly: Induction of cell cycle arrest in human U-87 MG cells assessed as decrease in G0 phase cell population at 3 uM incubated for 48 hrs by PI staining based flow cytometry analysis (reference value: 71.6 %). Type of data set: functional, U-87MG ATCC. Details: scale not given: the % may be the effect or the level left.
Data set [14] has as its system U-87 MG. Put plainly: Anti-invasive activity against human U-87 MG cells assessed as reduction in number of cells at upper well at 0.3 uM incubated for 24 hrs by crystal violet staining based inverted microscope analysis. Type of data set: functional, U-87MG ATCC. The procedure, abridged:
(§2)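 Transwell top chambers coated with Matrigel (1:9 in serum-free DMEM). U-87 MG cells pretreated 20 min with 0.1% DMSO or compound, seeded at 1×10^4 cells/well, with complete medium below. After 24 h, non-invading cells removed and the rest fixed in paraformaldehyde, stained with 0.1% crystal violet, imaged at ×100 in six random fields and counted.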

The subject of data set [15] is U-87 MG. Briefly: Induction of cell cycle arrest in human U-87 MG cells assessed as increase in G2/M phase cell population at 3 uM incubated for 48 hrs by PI staining based flow cytometry analysis (reference value: 14.5 %). It counts as functional, U-87MG ATCC.
Data set [16] is described as follows: Terminal half-life in rat at 52.5 mg/kg, po measured upto 48 hrs by LC analysis. It counts as ADME, organism-based. The note with it: in vivo, read-out: beta t1/2 (converted). The procedure, abridged:
as §1

The test system of a further data set is NIH3T3. Briefly: Cytotoxicity against mouse NIH/3T3 cells incubated for 48 hrs by MTT assay. The note with it: nih3t3, 48 h. Type of data set: toxicity, cell-based. (Tetrazolium assays rely on reduction of a dye to a coloured formazan, in cell work by metabolically active cells.)
For data set [17], the system named is U-87 MG. Briefly: Induction of cell cycle arrest in human U-87 MG cells assessed as increase in G2/M phase cell population at 1 uM incubated for 48 hrs by PI staining based flow cytometry analysis (reference value: 14.5 %). It counts as functional, U-87MG ATCC.
Data set [18] has as its system HUVEC. Briefly: Anti-angiogenesis activity in HUVEC assessed as reduction in tube formation at 0.1 uM incubated for 24 hrs by matrigel based light microscopic analysis. It counts as functional, Homo sapiens. Also on record: scale not given: the % may be the effect or the level left.
Data set [19] relates to HUVEC. Briefly: Anti-angiogenesis activity in HUVEC assessed as reduction in tube formation at 0.5 uM incubated for 24 hrs by matrigel based light microscopic analysis. Type of data set: functional, Homo sapiens. Also on record: scale not given: the % may be the effect or the level left.
For the next data set, the species on record is Mus musculus. The note with it: dose 50-75 mg/kg/day, route po, time 4.0 weeks.
Data set [20] concerns U-87 MG. Put plainly: Antitumor activity against human U-87 MG cells implanted in nude mouse assessed as reduction in Ki67 expression at 75 mg/kg/day, po administered 5 times a week for 4 weeks by IHC analysis. Type of data set: functional, U-87MG ATCC. Details: scale not given: the % may be the effect or the level left.
In data set [21] the test system is U-87 MG. Briefly: Anti-invasive activity against human U-87 MG cells assessed as reduction in number of cells at upper well at 3 uM incubated for 24 hrs by crystal violet staining based inverted microscope analysis. Type of data set: functional, U-87MG ATCC. A digest of the protocol:
as §2

Molecules are shown by their SMILES. Activity calls are given as the source filed them. The rule behind the calls is not given here.

The molecule `CNC(=O)c1cc(C(C)(C)C)sc1Nc1nc(Nc2ccc(N3CCOCC3)cc2)ncc1C(F)(F)F` came in with an IC50 in the data set on U-87 MG [1] of over 50 µM.

Molecule `CNC(=O)c1ccsc1Nc1nc(Nc2ccc(OCCN3CCOCC3)cc2)ncc1C(F)(F)F` gave an IC50 in the data set with U-87 MG [1] of 12 µM.

Consider `CNC(=O)c1ccsc1Nc1nc(Nc2cccc(N3CCOCC3)c2)ncc1C(F)(F)F`, for which the IC50 in the data set on U-87 MG [1] came to 19.2 µM.

In the data set on U-87 MG [1], `COc1cc(CCc2cc(NC(=O)c3ccc(N4C[C@@H](C)N[C@@H](C)C4)cc3)n[nH]2)cc(OC)c1` [FEXAGRATINIB] displayed a concentration for half-maximal inhibition (IC50) of 25.4 µM.

Molecule `CNC(=O)c1ccsc1Nc1nc(Nc2ccc(CS(=O)(=O)N3CCOCC3)cc2)ncc1C(F)(F)F` showed a half-maximal inhibitory concentration (IC50) in the data set with U-87 MG [1] of 18.9 µM.

In the data set on U-87 MG [1], `CNC(=O)c1ccsc1Nc1nc(Nc2ccc(CCN3CCS(=O)(=O)CC3)cc2)ncc1C(F)(F)F` yielded an IC50 of 12.4 µM.

In the data set on U-87 MG [1], `CNC(=O)c1ccsc1Nc1nc(Nc2ccc(N3CCC(N4CCCCC4)CC3)cc2)ncc1C(F)(F)F` returned a half-maximal inhibitory concentration (IC50) of 2.77 µM.

`CNC(=O)c1ccsc1Nc1nc(Nc2ccc(N3CCC(N4CCOCC4)CC3)cc2)ncc1Br` returned a concentration for half-maximal inhibition (IC50) in the data set with U-87 MG [1] of 30.1 µM.

The molecule `CNC(=O)c1ccsc1Nc1nc(Nc2ccc(N3CCC(N4CCOCC4)CC3)cc2)ncc1Cl` showed an IC50 with U-87 MG [1] of 4.25 µM.

`CNC(=O)c1ccsc1Nc1nc(Nc2ccc(N3CCOCC3)cc2)ncc1C(F)(F)F`: the 50% inhibitory concentration (IC50) in the data set on U-87 MG [1] was over 50 µM.

As to `CNC(=O)c1ccsc1Nc1nc(Nc2ccc(N3CCC(N4CCOCC4)CC3)cc2)ncc1C`, the IC50 in the data set on U-87 MG [1] was 11.6 µM.

As to `CNC(=O)c1ccsc1Nc1nc(Nc2ccc(N3CCC(N4CCOCC4)CC3)cc2)ncc1C(F)(F)F`, the Activity was 37.5% in the data set with U-87 MG [2]; 78.9% with U-87 MG [3]; 38.4% in the data set with U-87 MG [5]; 16.6% in the data set with U-87 MG [6]; 56.8% with U-87 MG [8]; 34.4% in the data set with U-87 MG [10]. In addition, the Activity in the data set with HUVEC [12] is listed as 81%; in the data set on U-87 MG [13], 9.36%; in the data set with U-87 MG [14], 71; in the data set with U-87 MG [15], 86.8%; in the data set with NIH3T3 it was “Non-Toxic”; in the data set with U-87 MG [17] it was 79.4%. The Activity in the data set with HUVEC [18] came to 10.4%; in the data set with HUVEC [19], 59.7%; in the data set on U-87 MG [20] it was 62%; with U-87 MG [21], 24. Further, the highest level in [4] (Cmax) was 3.9 µg/mL. The time of peak concentration (Tmax) in [7] turned out to be 4.4 h. In [9], this molecule gave an AUC at 48 h of 71.5 µg·h/mL. In addition, the half-maximal inhibitory concentration (IC50) in the data set with U-87 MG [11] came out at 0.12 µM; with U-87 MG [1], 2.38 µM. Further, in [16], the half-life is 14.3 h. The inhibition entry in the data set filed under Mus musculus is “Active”.

Molecule `CNC(=O)c1ccsc1Nc1nc(Nc2ccc(N3CCN(CCO)CC3)cc2)ncc1C(F)(F)F` yielded an IC50 with U-87 MG [1] of 3.71 µM.

On to `CNC(=O)c1cc(-c2ccccc2)sc1Nc1nc(Nc2ccc(N3CCOCC3)cc2)ncc1C(F)(F)F`, for which, in the data set with U-87 MG [1], the IC50 was found to be 23.2 µM.
